Assay outcomes deposited in PubChem BioAssay by several laboratories.
Shown are actives, neighbours in structure and some others; about 5.5% of the full set was active somewhere.
STAT1 inh-1 = STAT1 signaling inhibition; AID 920; inhibition, % at 5.5 µM; 200,000 tested, 0.35% active; NIH 3T3 STAT1-luciferase reporter, IFN-gamma, luminescence;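 active = inhibition above a set limit, the mean inhibition across all tested compounds plus 3 SD, cut at about 34% in these data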;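 also: 0% = IFN-gamma with DMSO and 100% = IFN-gamma with 300 µM nifuroxazide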
KCC2 mod = modulates chloride dependent transport by human KCC2; B-score of Tl+ flux slope (higher = more flux/activation; lower = inhibition) at 10 µM; Q9H2X9; KCC2 cells, thallium flux FluoZin-2 fluorescence; 190,000 tested, 2.2% active;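 active = thallium flux slope and its plate-corrected score both differing from the plate sample mean at a set confidence after two filtering rounds, in either direction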;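 also: slope of fluorescence scaled to starting intensity during 10 to 20 s after thallium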
Target sequence (Q9H2X9 whole entry, looked up): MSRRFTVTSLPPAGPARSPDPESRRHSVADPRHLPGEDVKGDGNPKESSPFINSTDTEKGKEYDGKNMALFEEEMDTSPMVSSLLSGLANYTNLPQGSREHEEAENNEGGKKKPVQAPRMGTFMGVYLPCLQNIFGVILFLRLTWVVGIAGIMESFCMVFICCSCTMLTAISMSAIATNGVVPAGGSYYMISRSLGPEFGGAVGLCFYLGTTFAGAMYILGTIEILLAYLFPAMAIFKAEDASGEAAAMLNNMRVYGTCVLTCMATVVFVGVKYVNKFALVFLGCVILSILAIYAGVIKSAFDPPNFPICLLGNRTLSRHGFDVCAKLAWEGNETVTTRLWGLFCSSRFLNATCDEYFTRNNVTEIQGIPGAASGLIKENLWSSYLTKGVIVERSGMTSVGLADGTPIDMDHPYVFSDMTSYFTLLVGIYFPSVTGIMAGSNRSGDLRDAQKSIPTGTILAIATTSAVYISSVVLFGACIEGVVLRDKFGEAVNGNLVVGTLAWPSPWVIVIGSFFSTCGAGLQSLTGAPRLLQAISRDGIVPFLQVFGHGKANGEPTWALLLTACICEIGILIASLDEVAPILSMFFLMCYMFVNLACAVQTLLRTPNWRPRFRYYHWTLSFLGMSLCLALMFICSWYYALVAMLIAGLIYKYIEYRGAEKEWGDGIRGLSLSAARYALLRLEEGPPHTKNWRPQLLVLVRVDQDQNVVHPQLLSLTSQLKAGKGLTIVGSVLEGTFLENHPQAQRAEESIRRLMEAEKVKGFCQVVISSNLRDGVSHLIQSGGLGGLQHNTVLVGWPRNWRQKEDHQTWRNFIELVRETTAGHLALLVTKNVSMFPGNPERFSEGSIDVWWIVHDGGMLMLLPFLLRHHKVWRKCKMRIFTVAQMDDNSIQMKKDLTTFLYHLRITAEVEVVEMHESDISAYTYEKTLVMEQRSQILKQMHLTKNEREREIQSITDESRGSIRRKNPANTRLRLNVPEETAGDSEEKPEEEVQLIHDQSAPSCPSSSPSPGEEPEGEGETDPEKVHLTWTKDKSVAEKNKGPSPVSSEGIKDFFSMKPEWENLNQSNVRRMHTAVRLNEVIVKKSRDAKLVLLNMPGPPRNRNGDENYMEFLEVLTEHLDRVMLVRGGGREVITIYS
STAT1 act = increases IFN-gamma driven STAT1 reporter signal. NIH 3T3 STAT1-luciferase reporter, luminescence; 100% = IFN-gamma alone, no compound. activation (% of control), % at 5.5 µM. 200,000 tested, 2.6% active. AID 932;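 active = activation above the screen-wide mean activation plus 3 SD, cut at about 130% in these data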;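 also: raw ratio to IFN-gamma control signal so 100% means no change and 0% no light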
STAT3 act = increases IL-6 driven STAT3 reporter signal; U3A cells, IL-6 STAT3-luciferase reporter, luminescence; 100% = signal with IL-6 EC80 alone; activation (% of control), % at 5.6 µM; 190,000 tested, 0.91% active; AID 871;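 active = activation above the screen-wide mean of compound activation plus 3 SD, cut at about 130% in these data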;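 also: 0% = background luminescence of wells with medium and substrate only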
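Material: STAT3-luciferase reporter U3A cells. Controls: IL-6-treated wells, 100% activation. Read-out: % activation versus median of IL-6-stimulated wells. Probe or stimulus: IL-6 stimulus at 33 ng/mL final. Timing: compound 1 h, then IL-6 6 h at 37 °C. Signal: reporter luminescence signal.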
STAT3 blocker = inhibitors of IL-6 induced STAT3 signaling. U3A cells, IL-6 STAT3-luciferase reporter, luminescence; host cell line lacks STAT1. inhibition, % at 5.5 µM. 190,000 tested, 0.89% active;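 active = inhibition above the mean inhibition across all screened compounds plus 3 SD, cut at about 44% in these data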;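 also: 0% = DMSO only wells and 100% = 100 µM nifuroxazide control wells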
HSV replic up = HSV replication enhancement | 220,000 tested, 0.005% active | maximum fold increase | HSV replication augmentation in cells, fold increase; in the data active = maximum fold increase above about 1.5; tested in PC3 cells
STAT1 inh-2 = confirmation of STAT1 signaling inhibitors. shares compounds with STAT1 inh-1. NIH 3T3 STAT1-luciferase reporter, IFN-gamma, luminescence. inhibition, % at 5.5 µM. 200 tested, 55% active;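 active = triplicate mean inhibition exceeding the hit cutoff computed for the primary STAT1 screen, cut at about 35% in these data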;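 also: 0% = DMSO with IFN-gamma and 100% = 300 µM nifuroxazide with IFN-gamma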
NFkB inh = NF-kappaB inhibition in STAT1 inhibitor counter-screen. shares compounds with STAT1 inh-1. HEK293T NF-kB luciferase reporter, TNF-alpha induced, luminescence. inhibition, % at 5.7 µM. 200 tested, 30% active. AID 1303;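 active = inhibition above the mean of solvent-only control wells plus 3 SD of those wells, cut at about 15% in these data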;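 also: 0% = DMSO with TNF-alpha and 100% = MG-132 control with TNF-alpha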
STAT3 inh STAT1c = STAT3 inhibition in STAT1 inhibitor counter-screen. shares compounds with STAT1 inh-1. U3A cells, IL-6 STAT3 luciferase reporter, luminescence; cells lacking STAT1. inhibition, % at 5.7 µM. 200 tested, 20% active. AID 1310;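 active = inhibition above the mean of solvent-only control wells plus 3 SD, set per campaign, cut at about 25% in these data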;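 also: 0% = IL-6 plus DMSO and 100% = IL-6 plus nifuroxazide control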
* = called active by the depositor; i = inactive; nt = no result given.

SMILES	STAT1 inh-1	KCC2 mod	STAT1 act	STAT3 act	STAT3 blocker	HSV replic up	STAT1 inh-2	NFkB inh	STAT3 inh STAT1c
CN1CCN(Cc2nc3ccccc3c(=O)n2Cc2nc(-c3cccc([N+](=O)[O-])c3)cs2)CC1	62*	-1.4	42	118	-10	i	38*	3	-7
c1csc(-c2nc3ccccc3[nH]2)c1	-27	-0.66	126	99	5	i	nt	nt	nt
CCn1c(O)c(/C=N/NC(=O)c2ccncc2)c(=O)n(CC)c1=S	61*	-1	45	95	8	i	60*	1	-46
Cc1ccc(-c2ccc(CCC(=O)O)n2NC(=O)c2ccc([N+](=O)[O-])cc2)cc1	-3	0.78	101	98	8	i	nt	nt	nt
COCC(C)n1c(SCc2cc(=O)n3cc(C)ccc3n2)nc2ccccc2c1=O (stereo unspecified)	13	-1.5	87	107	0	i	nt	nt	nt
CSc1ccc(CN(C)CC(=O)Nc2ccc(C)cc2Br)cc1	-3	-0.78	102	114	-12	i	nt	nt	nt
CN1CCN(Cc2nc3ccccc3c(=O)n2Cc2nc(-c3ccc4ccccc4c3)cs2)CC1	45*	-0.11	59	100	-1	i	40*	-2	3
CN1CCN(Cc2nc3ccccc3c(=O)n2Cc2nc(-c3ccccc3F)cs2)CC1	50*	-2	55	98	-2	i	51*	6	-9
COc1cccc(N2CCN(c3ncnc4c3[nH]c3ccccc34)CC2C)c1 (stereo unspecified)	35*	-1.6	69	84	23	i	46*	25*	37*
O=C(Nc1ccccc1C(=O)O)c1ccc(Br)c(S(=O)(=O)NCc2ccccc2)c1	51*	-1.2	52	99	7	i	29	5	3
CCOC(=O)N1CCN(C(=O)c2ccc(CSc3ccc(Cl)cc3)cc2)CC1	38*	-2.2	65	88	18	i	39*	10	24
CC(C)c1nnc(NC(=O)CCS(=O)(=O)c2nc(-c3cccs3)cc(C(F)(F)F)n2)s1	37*	-1.9	66	96	7	i	44*	15*	6
Cc1cc(C(F)F)n2ncc(C(=O)NCc3ccccc3F)c2n1	-6	0.37	106	104	-6	i	nt	nt	nt
CCCCC(=O)N/N=C(C)/C=C/c1ccccc1F	45*	-1.8	58	99	6	i	14	-11	-37
O=C(CCC(=O)c1cccs1)NC(c1ccccc1)c1ccccc1	-9	0.77	108	98	6	i	nt	nt	nt
CCCC(=O)Nc1cccc(-c2nc3ccccc3c(=O)o2)c1	37*	0.022	64	82	25	i	16	5	7
O=C(CCn1nnc2ccccc21)N/N=C\Cc1ccccc1	3	0.015	96	94	13	i	nt	nt	nt
CCOC(=O)Cn1cc(C#N)c2ccccc21	0	-0.034	98	102	5	i	nt	nt	nt
CCOC(=O)c1sc(N(Cc2ccccc2)C(=O)COC(=O)c2ccc(O)cc2)nc1C	58*	0.031	49	99	5	i	59*	57*	8
CCNC(=O)NC1(C(=O)Nc2ccc3c(c2)OCCO3)CCCCC1	-5	0.38	105	99	6	i	nt	nt	nt
Oc1ccc(Oc2ccc3c(C(F)(F)F)cc(C(F)(F)F)nc3n2)cc1	62*	-2.2	44	85	20	i	54*	23*	14
O=C(Nc1ccc(N2CCN(C(=O)c3ccccc3)CC2)cc1)c1ccc(Br)o1	-7	0.83	107	88	19	i	nt	nt	nt
Cc1ccc(-c2cc(C(F)F)nc(S(C)(=O)=O)n2)cc1	33	0.012	70	94	12	i	29	-25	-7
CCOC(=O)Cn1nc(-c2ccccc2)c2cnc3ccc(CC)cc3c21	2	-0.25	98	92	9	nt	nt	nt	nt
O=C(Nc1nnc(-c2cccs2)o1)c1ccco1	-3	-0.036	102	107	-4	i	nt	nt	nt
SMILES	STAT1 inh-1	KCC2 mod	STAT1 act	STAT3 act	STAT3 blocker	HSV replic up	STAT1 inh-2	NFkB inh	STAT3 inh STAT1c
O=C(NCCc1ccccn1)c1cc(-c2ccccc2Cl)nc2ccccc12	5	-0.27	95	98	8	i	nt	nt	nt
O=C(CCSc1ccc(Cl)cc1)N1CCN(c2ncccn2)CC1	-23	nt	121	111	-12	i	nt	nt	nt
O=C(c1cnn(-c2ccccc2)c1)c1ccccc1O	-20	-1.7	118	72	36	i	nt	nt	nt
O=S(=O)(c1ccccc1)N1CCN(c2nc3ccccc3s2)CC1	-6	-0.33	105	98	8	nt	nt	nt	nt
COc1ccccc1-c1cc(C(F)(F)F)nc(S(=O)(=O)CCCC(=O)Nc2cccnc2Cl)n1	43*	nt	59	96	8	i	41*	-7	4
O=C(COc1ccccc1)NCc1nnc2c3ccccc3c(-c3ccccc3)nn12	-3	-0.12	103	113	-11	i	nt	nt	nt
c1ccc(CN2CCN(c3ncnc4c3[nH]c3ccccc34)CC2)cc1	41*	-5.7*	63	103	8	i	48*	22*	16
COc1ccccc1CNc1ncnc2cc(Cl)ccc12	42*	0.34	60	113	-8	i	38*	11	-15
O=C(c1ccc(Cl)cc1)N1CCN(c2ccnc3cc(Cl)ccc23)CC1	48*	-1.1	55	90	14	i	47*	11	-6
CCOC(=O)[C@H]1NN=C(C(=O)OC)[C@@H]1c1ccccc1	7	-0.033	94	97	8	i	nt	nt	nt
O=C(COC(=O)CNC(=O)c1ccc(Cl)cc1Cl)Nc1ccc(N2CCOCC2)cc1	4	0.012	95	100	7	i	nt	nt	nt
Fc1ccc(-c2cnn3c(-c4cccs4)ccnc23)cc1	35*	0.4	67	85	26	i	-89	22*	-53
Cc1ccc(-c2csc3ncnc(Sc4nnc(CN5CCCCCC5=O)o4)c23)cc1	44*	-0.049	60	81	27	i	56*	12	21
O=C(CSc1nc2ccccc2c(=O)[nH]1)c1ccc(O)cc1O	64*	-1.4	40	100	3	i	43*	6	0
Cc1ccc(NC2SC(=O)N(CC(=O)O)C2=O)cc1 (stereo unspecified)	-5	nt	105	97	10	i	nt	nt	nt
CCCn1c(N)c(C(=O)COC(=O)c2c(C)noc2C)c(=O)n(C)c1=O	-1	-0.87	101	94	10	i	nt	nt	nt
